48 sequences from the EternaBench riboswitch data can be followed below.

This series relates to MS2 coat protein. As to the kind of experiment: apparent Kd, MS2 coat protein; higher = weaker binding; RNA-MaP array; FMN 200 µM where present. The essentials: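 The titrant was SNAP-549-labelled MS2 coat protein, run from 0.7 or 1.5 nM in doubling steps to 3 µM. It was applied to designs transcribed by stalled E. coli RNA polymerase on Illumina sequencing-chip clusters, without ligand first and then with constant ligand, in 100 mM Tris-HCl pH 7.5, 80 mM KCl, 4 mM MgCl2, BSA, DTT, yeast tRNA and Tween-20. The apparent Kd is the median of filtered per-cluster binding-curve fits, with green signal normalised to red-channel RNA signal and control-cluster median Fmax.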

The mark [1] stands for this setting: designed as: OFF switch for flavin mononucleotide, no ligand.
The mark [2] stands for this setting: ligand present: flavin mononucleotide, designed as: OFF switch for flavin mononucleotide.
The mark [3] stands for this setting: designed as: ON switch for flavin mononucleotide, no ligand.
[4] abbreviates: ligand present: flavin mononucleotide, designed as: ON switch for flavin mononucleotide.

For orientation: apparent Kd means the concentration giving half-maximal binding under the conditions of the assay.

For “UGGCCAAGAGGAUAUACAUGAGGAUCACCCAUGUCCAUCCUGAUGGAUAGGGCCGAGUGUAGAAGGCUUGGUCC”, the “apparent Kd” value under setting [1] came out at 32.6 nM and the “apparent Kd” value under setting [2] is 18 nM.
“AACAUACUGUACAUGAGGAUCACCCAUGUUCGGGCACUGUACAGAAGGCACGGGCAAAUGCGAGGUGAGGAUAUGUAGUUAGUG”: the “apparent Kd” value reads like this: under setting [3], 122 nM; under setting [4], 49.8 nM.
For the sequence “GCCUCACAUGAGGAUCACCCAUGUCAGGAUAUCUAAGGCGAAGUGCAAGCACCUCGUGAGAGAAGGGACGUCAA”, the “apparent Kd” value under setting [1] was found to be 23.2 nM and the “apparent Kd” value under setting [2] is 47.6 nM.
On to “GUUAGGAAUCUAGCGAACAUGAGGAUCACCCAUGUUAGUGGGAAGGAUAUGGUACAGAAACUGUACCAGAAGGUCUUAUUGUUU”, for which the “apparent Kd” value by setting is: under setting [3], 398 nM; under setting [4], 305 nM.
“UUUAUUUUUACAGGAUAUCAUCUAUAUAACUCAUGCAAAUGUUUACAUGAGGAUCACCCAUGUUAUGAGAAGGGUAUUGAAACA”: the “apparent Kd” value under setting [3] was 361 nM and the “apparent Kd” value under setting [4] amounted to 216 nM.
“AAUUAACAUGAGGAUCACCCAUGUGAGGAUAUGGUAUUAUUUGGACAGUUAUGAUCUACCAGAAGGCACAUAUA”: the “apparent Kd” value runs as follows: under setting [1], 39 nM; under setting [2], 65.1 nM.
“UAAAACGGAGGAUAUACUGACCCUCAAAACAGACGCGCUGGACAUGAGGAUCACCCAUGUAGAAGGCCGAAUGC”: the “apparent Kd” value is, setting by setting: under setting [1], 26.3 nM; under setting [2], 61.9 nM.
Turning to “UUGGACGUCGUAGGAUAUGUAGGAAAUUCCUACAUGAGGAUCACCCAUGUUGACAUGGAAGAAGGACAGAAGGACGAUGUCCAU”, the “apparent Kd” value turned out to be 262 nM under setting [3] and 12.4 nM under setting [4].
“AACAAGAGGAUCACCCAUGUAACAUGAGGAUCACCCAUGUUCAAGGAUAUGUACAUGAUACAUGUACAGAAGGUGAAUUGGACU”: the “apparent Kd” value was determined as 21 nM under setting [1] and 36.2 nM under setting [2].
As for “AAUCGGGAGCAGAAGGCAUGUCAAAAGACAUGAGGAUCACCCAUGUAUAAAAGGCGAAAGCCGCAUGAGGAUAUGCUCCCGUAA”, the “apparent Kd” value came to 29.4 nM under setting [3] and 5.81 nM under setting [4].
As to “ACAUAGUUAGGAUAUGCUGCUCGUCACUUGCGUGAUGAGUAGCAGAAGGAACAUGAGGAUCACCCAUGUAAAGA”, the “apparent Kd” value runs as follows: under setting [1], 29.9 nM; under setting [2], 29.5 nM.
As for “AGUUGGCGAGGAUAUACAUGAGGAUCACCCAUGUGAAGAAGAAUAGUGAGGAAGAAAAGUAGAAGGCGCUGACA”, the “apparent Kd” value worked out at 47 nM under setting [1] and 260 nM under setting [2].
On the same counts, the results for “AAUUUACAGCUAGGAUAUACAUGAGGAUCACCCAUGUAAUGAUCGGAUCUUAUGAUCGUAUCCGUGUAGAAGGAGCAAAUAAGA” are 8.12 nM and 8.8 nM.
On to “UGUAUGUAGGAGAAGGAGGACUUCAUGAGGAUCACCCAUGUGUUAGGACUUAGGAUAUCUGACGACAUGAGGAUCACCCAUGUG”, for which the “apparent Kd” value under setting [3] was 537 nM and the “apparent Kd” value under setting [4] is 355 nM.
In the case of “AAACAGUACGAGAAGGGCUACAUGAGGAUCACCCAUGUAGACGGUCGUGUGGCAGGAUAUCGAACACACCCAAAACGGUGCGUU”, the “apparent Kd” value is, setting by setting: under setting [1], 5.9 nM; under setting [2], 7.43 nM.
With “GCUGCGUACGCAGGAUAUACAUGAGGAUCACCCAUGUAACUCGAACUCUAAGCGGGUGCGCGCAUGUAGAAGGGCGGGCGAGCC”, the “apparent Kd” value by setting is: under setting [1], 35 nM; under setting [2], 67.9 nM.
As for “GGACGGAAAGUGAGGAUAUGCUCUACCUCGGUAGAGCAGAAGGCACAUGAGGAUCACCCAUGUGAUAACUGUUC”, the “apparent Kd” value amounted to 19.1 nM under setting [1] and 93 nM under setting [2].
In the case of “GAUUGAGAGCAGGAUAUCUUAGAAAUGUAUUAAAGAGAAGGGCUCACAUGAGGAUCACCCAUGUGGUCCUAGAU”, the “apparent Kd” value by setting is: under setting [1], 20.2 nM; under setting [2], 175 nM.
“UGUAUUAAUGGAGGAUAUCGAUAUCAAACAUGAGGAUCACCCAUGUUGAGGAUCACCCAUGUCCAUGAGAAGGCUGGCGUACUU”: the “apparent Kd” value under setting [3] was determined as 30.4 nM and the “apparent Kd” value under setting [4] was 29.2 nM.
Regarding “ACAAGUUUGUAGAAGGACGACUAAUUUGUAUUCGUAGGAUAUACUAUUUACAUGAGGAUCACCCAUGUUUUUAUGGAACAAUGU”, the “apparent Kd” value under setting [1] worked out at 11.9 nM and the “apparent Kd” value under setting [2] turned out to be 16.2 nM.
In the case of “GUCAGCUCGUGAGGAUAUACAACACUGCUUCGGCAGUGUAUUAAGAUCACAUGAGGAUCACCCAUGUAGAAGGCACGAGCUUAU”, the “apparent Kd” value under setting [1] came out at 13.5 nM and the “apparent Kd” value under setting [2] was found to be 233 nM.
On the same counts, the results for “UCUGCUCGAGGAUAUACAUGAGGAUCACCCAUGUAACCCAGAAGCAUGGCCUCAGGAUGUAGAAGGCGACGCUA” are 17.3 nM and 37.5 nM.
In the same order, the values of “UGCGGUAGAGGAUAUACGUAGAUACAGAUUCAUGUAGAACUACAUGAGGAUCACCCAUGUAGAAGGCUAUCGCU” are 39.2 nM and 482 nM.
In the case of “CUGGGCCAGGAGAAGGGCUAGAGUGUGAUAUAUUUGCCCGCGAGCACAUGAGGAUCACCCAUGUAGCAGGAUAUCCAAGCCGGU”, the “apparent Kd” value is, setting by setting: under setting [1], 8.38 nM; under setting [2], 15.8 nM.
For the sequence “CGCUACACCCAGAAGGACAUGAGGAUCACCCAUGUAGGAUAUGGGAGACACAGUCCCAUGUAGAGAAACUACGCUAGUGUAGCG”, the “apparent Kd” value under setting [3] was 200 nM and the “apparent Kd” value under setting [4] worked out at 81.4 nM.
On the same counts, the results for “AAUUAAUUGUAGAAGGUACUUAAUUAUGUUAUGUAAGGAUAUACGUAAUUAUUACGUCUUGUAUGACAUGAGGAUCACCCAUGU” are 12.9 nM and 11 nM.
For the sequence “GUCGGAAACGACAAAAGUAUGGAUCCAGAAGGCAUGAAACAUGAGGAUCACCCAUGUCUAAGACAUGAGGAUAUGGAUCCAUAC”, the “apparent Kd” value worked out at 7.11 nM under setting [3] and 3.78 nM under setting [4].
In the case of “UAAUCGUUGCAGAAGGUUAUUUUUUUAACAUUUCUCUUAACAUGAGGAUCACCCAUGUUUUUGAUGAAGGAUAUGCAACGGUAG”, the “apparent Kd” value reads like this: under setting [1], 6.67 nM; under setting [2], 5.51 nM.
With “CGGGUCUGAGGAUAUCCAUCUUCAUACAUGAGGAUCACCCAUGUUUACCCUUGGGUUCCUGGAGAAGGCAGUUUUC”, the “apparent Kd” value runs as follows: under setting [1], 166 nM; under setting [2], 162 nM.
For the sequence “UCGUACAUUCGAGGAUAUCGGUGAUUAAUAAUACGAGAAGGCGAUUUAAGGCAUAAAGCCUUAGACAUGAGGAUCACCCAUGUA”, the “apparent Kd” value by setting is: under setting [3], 107 nM; under setting [4], 70.5 nM.
For the sequence “GGAUUACAUGAGGAUCACCCAUGUGAGGAUAUCGAUGUCCUCAGUCAAGUGCGGGACUCGAGAAGGCACUUGGA”, the “apparent Kd” value by setting is: under setting [1], 64.2 nM; under setting [2], 32 nM.
On the same counts, the results for “AAUAACAGAGGAUAUACUAUUUUAUGUAUUUAUUAUUUUGAACAUGAGGAUCACCCAUGUAGAAGGCUGAUUAA” are 29.6 nM and 27.2 nM.
As for “AAUCUUUUUAUGGGAUUAGAAUAUGAGGAUAUCAUUUGUUUAUACAUGAGGAUCACCCAUGUUUCUGAGAAGGCAUAUAUAAUA”, the “apparent Kd” value is, setting by setting: under setting [3], 44.6 nM; under setting [4], 10.2 nM.
As to “AAAAAACAUGAGGAUCACCCAUGUUAGGAUAUCGUGCAGAAAAAAAAAAAAAACUGCACGAGAAGGAACAAGGA”, the “apparent Kd” value was 74.5 nM under setting [1] and 98.8 nM under setting [2].
In the same order, the values of “GUUGCUACUGAGGAUAUUAUUCUACCCGACUGAUAAGAAGGCAGUACAUGAGGAUCACCCAUGUGGGUAGCCAG” are 16.7 nM and 22.5 nM.
Regarding “ACCUCGUCAGGAUAUCCUAUUAAUUGUUUCAUAUUUACGAUGGAGAAGGGACAUGAGGAUCACCCAUGUUGGUC”, the “apparent Kd” value reads like this: under setting [1], 35.5 nM; under setting [2], 58 nM.
“UAGAAGUCAGGAUAUCCAGCUCGUCACUUGCGUGAUGAGUUGGAGAAGGGACAUGAGGAUCACCCAUGUAAAGG”: the “apparent Kd” value under setting [1] is 152 nM and the “apparent Kd” value under setting [2] is 242 nM.
On to “GAGUAGAUCCGAGGAUAUACAAUCCGGAAACGGUACAUGAGGAUCACCCAUGUAGAAGGCGGAUCUACAGGUACUAAAGUACCU”, for which the “apparent Kd” value under setting [2] stood at 7.89 nM.
As for “CCAUACAUGAGGAUCACCCAUGACAUGAGGAUCACCCAUGUGCAGGAUAUACGUGAUAUAAUAUAGUAGAAGGGCAGACCAAAA”, the “apparent Kd” value was 75.7 nM under setting [1] and 85.2 nM under setting [2].
“UACCAAUUUUUGGUAUUACACUAUGAGGAUAUCAUAUAUGAAUACAUGAGGAUCACCCAUGUGUGUGAGAAGGCAUAAUUUAUA”: the “apparent Kd” value by setting is: under setting [3], 28.1 nM; under setting [4], 10.5 nM.
As to “AGCAAGCGAGGAUAUGCUCGGGUUGCUUGUCGAGAGGAUACACAUGAGGAUCACCCAUGUAGAAGGUGUAUAAA”, the “apparent Kd” value under setting [1] came to 37.7 nM and the “apparent Kd” value under setting [2] was 28.4 nM.
Regarding “AGUGUCAUCGAGAAGGCCUCAACAUGAGGAUCACCCAUGUUGCAAAAUGGGAGGAUAUCAAAACUACAGCUACGUUUCGUAGCA”, the “apparent Kd” value was 69.1 nM under setting [3] and 9.44 nM under setting [4].
Consider “GUAGAACAUGAGGAUCACCCAUGUGAAGACGCAUGAGGAUAUAUCCGUACCUAGCAUACGAUAGAAGGCAUGAUAC”, for which the “apparent Kd” value by setting is: under setting [3], 113 nM; under setting [4], 49.7 nM.
With “CCAGGCUUCGAGAAGGACAUGAGGAUCACCCAUGUGCGUGUGAAGCAGCCGUGAGGCUGCAUCAUGUAGGAUAUCGGAGUCUGG”, the “apparent Kd” value runs as follows: under setting [1], 71.9 nM; under setting [2], 499 nM.
As to “UAUUAAUACGAAGGAUAUGGUUACAUGAGGAUCACCCAUGUAUGUAUAUUGAUCUAGAUAUUUAACCAGAAGGUCGGGAGUAAA”, the “apparent Kd” value was determined as 39 nM under setting [1] and 38.2 nM under setting [2].
In the same order, the values of “UGUGCGUAUGUGAGGAUAUGCUGGUCCUUGGAUCGGCAGAAGGCACAUGAGGAUCACCCAUGUGGUGUCGUUCA” are 264 nM and 27.2 nM.
With “GAUUAACAUGAGGAUCACCCAUGUCGUUUAAUGGGAGGAUAUACGUGGACCGUAGUCCGCGUAGAAGGCCUAAUUG”, the “apparent Kd” value stood at 90.8 nM under setting [3] and 26.9 nM under setting [4].
For the sequence “GGUCCACAUGAGGAUCACCCAUGUUAGGAUAUCUCCUGCCUCCUAAAUGGAAGCAGACAGAGAAGGAACAUCAA”, the “apparent Kd” value stood at 21.9 nM under setting [1] and 84.4 nM under setting [2].
